We go through five molecules from ChEMBL document CHEMBL1132167, “Flavonoid-related modulators of multidrug resistance: synthesis, pharmacological activity, and structure-activity relationships” (J Med Chem, 1999).

Data set [1] concerns the target T1, ATP-dependent translocase ABCB1 (Homo sapiens, UniProt P08183). The experiment in a line: Pgp transport inhibitory activity at 1 uM was measured by JC-1 accumulation assay method using JC-1 as substrate. The data set is classed as functional. In outline: (§1)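 JC-1 stock (1 mg/mL in DMSO) diluted to 5 μg/mL in PBS with 1 g/L glucose, then filtered to remove aggregates (monomer 0.2 μM final). Washed K562/DOX cells at 5×10^5/mL were incubated with JC-1 and compound concurrently at 37 °C, DMSO ≤0.5%. Fluorescence (485/590 nm) was followed to plateau, about 2 h. Accumulation is expressed as % of the 5 μM S9788 plate control after subtracting JC-1 alone. Mean of ≥2 experiments.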

Data set [2] has as its target T1, ATP-dependent translocase ABCB1. Put plainly: Pgp transport inhibitory activity at 10 uM was measured by JC-1 accumulation assay method using JC-1 as substrate. It counts as functional. Put shortly:
as §1

The target is the same in data set [3]. Put plainly: Pgp transport inhibitory activity at 5 uM was measured by JC-1 accumulation assay method using JC-1 as substrate. It counts as functional. Put shortly:
as §1

For the next data set, the system named is K562. The experiment in a line: Ability to potentiate DOX cytotoxicity on K562/DOX MDR cells. Cell survival was assayed by MTT conversion. It counts as functional, cell-based. Conditions: Homo sapiens. In outline:
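K562/DOX human erythroleukemia cells (doxorubicin-selected, Pgp-overexpressing; RPMI-1640 + 10% FCS) exposed 72 h to seven graded doxorubicin concentrations (six wells each) plus tested compound at 1 or 5 μM, DMSO ≤0.1% final. MTT formazan dissolved in DMSO, A570 read. Survival relative to untreated wells; DOX IC50 by linear interpolation; MF = IC50(DOX alone)/IC50(DOX + compound). Mean of ≥2 independent experiments.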

Data set [4] is described as follows: (§2) modulation factor: IC50 (uM). The data set is classed as functional.
Data set [5] in a line: as §2. The data set is classed as functional. The source holds these as a separate data set.

T1 sequence (P08183 whole entry): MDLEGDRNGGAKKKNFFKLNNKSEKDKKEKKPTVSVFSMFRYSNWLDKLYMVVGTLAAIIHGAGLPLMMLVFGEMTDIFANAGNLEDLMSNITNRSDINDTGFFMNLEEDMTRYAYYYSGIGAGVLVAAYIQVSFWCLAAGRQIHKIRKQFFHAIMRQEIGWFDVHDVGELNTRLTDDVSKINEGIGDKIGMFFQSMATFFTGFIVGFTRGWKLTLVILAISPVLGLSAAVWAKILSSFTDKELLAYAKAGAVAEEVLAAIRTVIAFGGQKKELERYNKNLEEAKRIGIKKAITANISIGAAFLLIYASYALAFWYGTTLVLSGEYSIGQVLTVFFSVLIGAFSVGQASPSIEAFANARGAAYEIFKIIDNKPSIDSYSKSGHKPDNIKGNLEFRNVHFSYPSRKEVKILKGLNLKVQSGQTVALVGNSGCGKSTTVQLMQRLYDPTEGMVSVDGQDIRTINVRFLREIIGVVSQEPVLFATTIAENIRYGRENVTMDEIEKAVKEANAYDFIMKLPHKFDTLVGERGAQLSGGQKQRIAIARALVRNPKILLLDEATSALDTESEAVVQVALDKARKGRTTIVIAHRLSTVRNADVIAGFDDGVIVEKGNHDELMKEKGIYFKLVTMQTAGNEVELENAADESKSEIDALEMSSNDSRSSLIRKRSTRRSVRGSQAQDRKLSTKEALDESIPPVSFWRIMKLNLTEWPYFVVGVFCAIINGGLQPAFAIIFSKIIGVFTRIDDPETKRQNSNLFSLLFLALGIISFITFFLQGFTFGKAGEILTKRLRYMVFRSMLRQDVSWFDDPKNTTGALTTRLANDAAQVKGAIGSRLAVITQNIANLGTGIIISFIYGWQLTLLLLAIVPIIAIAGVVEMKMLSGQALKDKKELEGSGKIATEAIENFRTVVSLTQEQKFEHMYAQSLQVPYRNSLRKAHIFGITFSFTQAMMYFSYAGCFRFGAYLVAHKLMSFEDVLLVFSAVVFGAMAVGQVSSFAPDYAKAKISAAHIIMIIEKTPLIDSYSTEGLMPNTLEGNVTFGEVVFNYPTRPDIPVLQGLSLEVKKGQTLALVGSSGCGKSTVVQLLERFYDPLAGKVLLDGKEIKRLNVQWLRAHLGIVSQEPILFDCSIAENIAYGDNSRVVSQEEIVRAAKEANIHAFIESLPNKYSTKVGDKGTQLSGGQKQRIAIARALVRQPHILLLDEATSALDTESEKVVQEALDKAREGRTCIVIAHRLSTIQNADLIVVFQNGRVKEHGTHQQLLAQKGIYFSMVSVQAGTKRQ

Take `COc1ccc(C2CC(=O)c3c(O)cc(OCC(=O)N4CCN(Cc5ccc(OC)c(OC)c5OC)CC4)cc3O2)cc1OC(C)=O` (stereo not given): the “Relative JC-1 accumulation” value in data set [1] came to 33; in data set [2], 91; in data set [3], 82. Moreover, the IC50 with K562 was greater than 20 µM. The Modulation factor in data set [4] was found to be 8; in data set [5], 31.

Consider `COc1ccc(-c2cc(=O)c3c(OCC(=O)N4CCN(Cc5ccc(OC)c(OC)c5OC)CC4)cc(OCc4ccccc4)cc3o2)cc1OCc1ccccc1`, for which the “Relative JC-1 accumulation” value in data set [1] was found to be 28; in data set [2], 56; in data set [3], 50. The IC50 in the data set with K562 worked out at 8 µM. Moreover, the Modulation factor came to 14 in data set [4] and 45 in data set [5].

`COc1ccc(C2CC(=O)c3c(OC(=O)C(C)(C)C)cc(OCC(=O)N4CCN(Cc5ccc(OC)c(OC)c5OC)CC4)cc3O2)cc1OC(=O)C(C)(C)C` (stereo not given): the “Relative JC-1 accumulation” value in data set [1] worked out at 72; in data set [2], 75; in data set [3], 82. Further, the IC50 with K562 is greater than 20 µM. Besides, the Modulation factor in data set [4] was found to be 18; in data set [5], 45.

For the molecule `COc1ccc(C2CC(=O)c3c(OC(C)=O)cc(OCC(=O)N4CCN(Cc5ccc(OC)c(OC)c5OC)CC4)cc3O2)cc1OC(C)=O` (stereo not given), the entries for the “Relative JC-1 accumulation” value in data set [1], in data set [2] and in data set [3] were 2, 75 and 55, respectively. The IC50 in the data set on K562 is greater than 20 µM. The Modulation factor in data set [4] turned out to be 10; in data set [5], 31.

Regarding `COc1ccc(/C=C/C(=O)c2c(O)cc(OCC(=O)N3CCN(Cc4ccc(OC)c(OC)c4OC)CC3)cc2O)cc1O`, the “Relative JC-1 accumulation” value is reported as 3 in data set [1], 21 in data set [2] and 17 in data set [3]. Also, the IC50 with K562 was greater than 20 µM. The results for the Modulation factor in data set [4] and in data set [5] were 9 and 45, respectively.

Usually IC50 stands for the concentration at which inhibition is half-maximal.
